Assay results from different studies.
Matrix: plasma

| SMILES | test system | conditions | AUC(0-t) |
| --- | --- | --- | --- |
| CNCc1cc(-c2ccccc2F)n(S(=O)(=O)c2cccnc2)c1 | Sprague-Dawley rat | oral, 10 mg/kg | 643 ng·h/mL |
| CCc1cc(C(=O)NC)c2nccc(N3CCc4c(cc(Cn5ccnc5)cc4-c4cn(C)nc4C(F)(F)F)C3=O)c2c1 | male Sprague-Dawley rat | intravenous, 3 mg/kg | 1270 ng·h/mL |
| Cc1c(-c2ccccc2)cccc1N1C(=O)c2cc(CN[C@H](C(=O)O)C(C)O)c(OCc3cccc(C#N)c3)cc2C1=O (some centres unmarked) | Sprague-Dawley rat | intravenous, 5 mg/kg | 3240 ng·h/mL |
| COc1ccc2c(Cc3ccccc3F)c3n(c(=O)c2c1OC)CCc1cc2c(cc1-3)OCO2 | rat | intravenous, 5 mg/kg | 22700 ng·h/mL |
| CCOC(=O)[C@@]12C[C@@H]1[C@@H](n1ccc3c(NC)nc(C#Cc4ccc(Cl)s4)nc31)[C@H](O)[C@@H]2O | male Sprague-Dawley rat | oral, 3 mg/kg | 170 ng·h/mL |
| O=C(Nc1cc(F)c(F)c(F)c1)c1ccc(F)c(S(=O)(=O)NCc2cccc(B(O)O)c2)c1 | male Sprague-Dawley rat | oral, 20 mg/kg | 34.3 ng·h/mL |
| COc1nc(-c2cc(C)c(N[C@@H](C)c3cc(F)cc(F)c3)nn2)ccc1-n1cnc(C)c1 | male Sprague-Dawley rat | intravenous, 1 mg/kg, single dose | 6350 ng·h/mL |
| CCc1nc(C(N)=O)c(Nc2ccc(N3CCC(N4CCN(C)CC4)CC3)c(OC)c2)nc1NC1CCOCC1 | male Sprague-Dawley rat | oral, 10 mg/kg | 9290 ng·h/mL |
| COc1ccc2c(Cc3ccccc3F)c3[n+](cc2c1OC)CCc1cc2c(cc1-3)OCO2.[Br-] | rat | intravenous, 5 mg/kg | 113 ng·h/mL |
| N#Cc1ccc(Nc2nc(N)cc(Oc3c(F)cc(-c4ccc(C#N)cc4)cc3F)n2)cc1 | Sprague-Dawley rat | oral, 5 mg/kg | 74 ng·h/mL |
| Cc1nc(-c2cnc(NC(C)C)n(C)c2=O)ccc1Oc1ccnc(-c2cnn(C)c2)c1 | male Sprague-Dawley rat | oral, 10 mg/kg | 164000 ng·h/mL |
| CCc1cc(OC)c2nccc(N3CCc4c(cc(Cn5ccnc5)cc4-c4cn(C)nc4C(F)(F)F)C3=O)c2c1 | male Sprague-Dawley rat | intravenous, 3 mg/kg | 952 ng·h/mL |
| C=CC(=O)N1CC2CC(n3nc(-c4ccc(C(=O)Nc5ccccn5)cc4)c4c(N)ncnc43)CC2C1 (centres unmarked) | male Wistar rat | oral, 100 mg/kg | 13200 ng·h/mL |
| CNC(=O)c1c(C)oc2cc(Oc3ncnc4cc(OC)c(OC)cc34)ccc12 | Sprague-Dawley rat | oral, 1 mg/kg, single dose | 6270 ng·h/mL |
